Usually IC50 stands for the concentration that inhibits the measured activity by half. The term pIC50 denotes the negative decadic logarithm of the IC50, by convention in mol/L.

Each structure is given as a SMILES string. pIC50: −log10 of the molar value. Active and inactive are the calls of the source. The calls are words filed in the database; no cut-off is given here. Where only a bound is given, the exact number is not on record here.

System in one series: not listed separately
The experiment in a line: Antiproliferative activity against human HaCaT cells assessed as reduction in cell viability measured after 48 hrs by colorimetric based MTT assay.
Details: not given
Background: Tetrazolium assays rely on reduction of a dye to a coloured formazan, in cell work by metabolically active cells.
In the case of `C=C1[C@@H]2[C@@H](OC(C)=O)/C(=C(\CO)C(=O)O)CC[C@@]2(C)[C@H](O)C[C@@H]1O`, the concentration for half-maximal inhibition (IC50) at 48 h is more than 10 µM.
As to `C=C1C(=O)O[C@H](C2=C(C)[C@@H](O)CC2=O)[C@@H]1CCC(C)=O`, the half-maximal inhibitory concentration (IC50) at 48 h came out at 2.9 µM.
On to `C=C1C(=O)O[C@@H]2[C@H]1C[C@@H](OC(C)=O)[C@@](C)(O)[C@]13O[C@H]1[C@@H](Cl)[C@](C)(O)[C@H]23`, for which the IC50 at 48 h came to 3.5 µM.
Consider `CC(=O)O[C@@H]1CC(C)=C2C(=O)C=C(C)[C@@H]2[C@@H](O)[C@H]1C(C)C(=O)O` (relative stereo), for which the half-maximal inhibitory concentration (IC50) at 48 h is more than 10 µM.
In the case of `C[C@H]1CC[C@]23O[C@]12C[C@H](C(C)(C)O)CC[C@@]3(C)O` (relative stereo), the half-maximal inhibitory concentration (IC50) at 48 h was more than 10 µM.
As to `C=C(C)[C@@H](O)CC[C@@H](C)C1C[C@H](O)C(C)=C[C@@H]1O` (relative stereo), the concentration for half-maximal inhibition (IC50) at 48 h is more than 10 µM.

Another series has as its system HaCaT. Nature of the series: Induction of apoptosis in human HaCaT cells assessed as increase accumulation of hypodiploid nuclei cells at 5 to 40 uM measured after 24 hrs by PI staining based flow cytometry analysis. The format is functional, cell-based. The settings on record: dose 5-40 µM. A digest of the protocol:
(§1)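 A549, Jurkat or HaCaT cells plated at 3 × 10^4 cells/well, left 24 h, then exposed to 40, 20, 10 or 5 μM for 24 h. Staurosporine 0.2 μM served as positive control. Cells washed in PBS and stained 30 min at 4 °C in the dark with PI in 0.1% Triton X-100/0.1% sodium citrate. Analysed by flow cytometry with debris excluded by forward scatter and DNA on a log scale. Read-out is % hypodiploid nuclei. Three independent experiments in triplicate, mean ± SEM, Mann–Whitney U test.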
In general terms: A flow cytometer gives signals particle by particle.
For the molecule `C=C1C(=O)O[C@H](C2=C(C)[C@@H](O)CC2=O)[C@@H]1CCC(C)=O`, the result was Active.

A further series relates to Jurkat. The experiment in a line: Induction of apoptosis in human Jurkat cells assessed as increase accumulation of hypodiploid nuclei cells measured after 24 hrs by PI staining based flow cytometry analysis. The settings on record: dose 5-40 µM, DDE = dose-dependent effect. The format is functional, cell-based. Summed up: as §1
With `C=C1C(=O)O[C@H](C2=C(C)[C@@H](O)CC2=O)[C@@H]1CCC(C)=O`, the Activity entry was “Dde”.

A further series has as its system HaCaT. The experiment in a line: Induction of cell cycle arrest in human HaCaT cells assessed as accumulation at G2 phase at 40 uM measured after 24 hrs by PI staining based flow cytometry analysis. In kind it is functional.
Details: not given
A digest of the protocol: (§2)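 HaCaT or Jurkat cells plated at 3 × 10^4 cells/well, left 24 h, then treated with 40, 20, 10 or 5 μM for 24 h. Staurosporine 0.2 μM served as positive control. DNA stained with PI and 10 000 events per sample acquired by flow cytometry. Percentages of cells in G0/G1, S and G2/M were derived from the DNA profiles. Three independent experiments in triplicate, mean ± SEM, Mann–Whitney U test.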
In the case of `C=C1C(=O)O[C@H](C2=C(C)[C@@H](O)CC2=O)[C@@H]1CCC(C)=O`, the result was Active.

Another series has as its system A549. Nature of the series: Induction of apoptosis in human A549 cells assessed as increase accumulation of hypodiploid nuclei cells at 5 to 40 uM measured after 24 hrs by PI staining based flow cytometry analysis. In kind it is functional, cell-based. The settings on record: dose 5-40 µM. A digest of the protocol:
as §1
On to `C=C1C(=O)O[C@H](C2=C(C)[C@@H](O)CC2=O)[C@@H]1CCC(C)=O`, for which the result was Active.

The next series relates to MCF7. The experiment in a line: Antiproliferative activity against human MCF7 cells assessed as reduction in cell viability measured after 48 hrs by colorimetric based MTT assay. In kind it is functional. The following applies: MCF7, 48 h.
For the molecule `C=C1[C@@H]2[C@@H](OC(C)=O)/C(=C(\CO)C(=O)O)CC[C@@]2(C)[C@H](O)C[C@@H]1O`, the negative-log IC50 (pIC50) was less than 5.00.
As to `C=C1C(=O)O[C@H](C2=C(C)[C@@H](O)CC2=O)[C@@H]1CCC(C)=O`, the pIC50 was less than 5.00.
As to `C=C1C(=O)O[C@@H]2[C@H]1C[C@@H](OC(C)=O)[C@@](C)(O)[C@]13O[C@H]1[C@@H](Cl)[C@](C)(O)[C@H]23`, the negative logarithm of the IC50 (pIC50) was less than 5.00.
The same measure, in the same setting: the figure for `CC(=O)O[C@@H]1CC(C)=C2C(=O)C=C(C)[C@@H]2[C@@H](O)[C@H]1C(C)C(=O)O` (relative stereo) is less than 5.00; for `C[C@H]1CC[C@]23O[C@]12C[C@H](C(C)(C)O)CC[C@@]3(C)O` (relative stereo) it is less than 5.00.
On to `C=C(C)[C@@H](O)CC[C@@H](C)C1C[C@H](O)C(C)=C[C@@H]1O` (relative stereo), for which the pIC50 is less than 5.00.

The subject of the next series is A549. The experiment in a line: Antiproliferative activity against human A549 cells assessed as reduction in cell viability measured after 48 hrs by colorimetric based MTT assay. The format is functional. The settings on record: A549, 48 h.
Consider `C=C1[C@@H]2[C@@H](OC(C)=O)/C(=C(\CO)C(=O)O)CC[C@@]2(C)[C@H](O)C[C@@H]1O`, for which the pIC50 is less than 5.00.
Turning to `C=C1C(=O)O[C@H](C2=C(C)[C@@H](O)CC2=O)[C@@H]1CCC(C)=O`, the pIC50 is 5.05.
`C=C1C(=O)O[C@@H]2[C@H]1C[C@@H](OC(C)=O)[C@@](C)(O)[C@]13O[C@H]1[C@@H](Cl)[C@](C)(O)[C@H]23`: the negative logarithm of the IC50 (pIC50) was less than 5.00.
`CC(=O)O[C@@H]1CC(C)=C2C(=O)C=C(C)[C@@H]2[C@@H](O)[C@H]1C(C)C(=O)O` (relative stereo): the negative-log IC50 (pIC50) was less than 5.00.
`C[C@H]1CC[C@]23O[C@]12C[C@H](C(C)(C)O)CC[C@@]3(C)O` (relative stereo): the pIC50 was less than 5.00.
Regarding `C=C(C)[C@@H](O)CC[C@@H](C)C1C[C@H](O)C(C)=C[C@@H]1O` (relative stereo), the pIC50 was less than 5.00.

A further series deals with A549. Nature of the series: Induction of apoptosis in human A549 cells assessed as increase accumulation of hypodiploid nuclei cells measured after 24 hrs by PI staining based flow cytometry analysis. The format is functional, cell-based. The settings on record: dose 5-40 µM, DDE = dose-dependent effect. A digest of the protocol: as §1
With `C=C1C(=O)O[C@H](C2=C(C)[C@@H](O)CC2=O)[C@@H]1CCC(C)=O`, the Activity entry is “Dde”.

In the next series the test system is Jurkat. The experiment in a line: Antiproliferative activity against human Jurkat cells assessed as reduction in cell viability measured after 48 hrs by colorimetric based MTT assay. In kind it is functional.
Details: not given
Summed up:
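Jurkat leukemia cells kept in RPMI with 10% FBS, 2 mM L-glutamine and penicillin/streptomycin at 37 °C, 5% CO2. Plated at 3.5 × 10^3 cells/well and left 24 h, then given fresh medium alone or with serial dilutions (40, 20, 10, 5 μM) for 48 h. Staurosporine 0.2 μM served as positive control. MTT added for 3 h, formazan dissolved in DMF/SDS solution at pH 4.5, OD read at 620 nm. Viability calculated as % of DMSO control. IC50 taken as the concentration giving 50% growth inhibition versus control.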
On to `CN[C@@H]1C[C@H]2O[C@@](C)([C@@H]1OC)n1c3ccccc3c3c4c(c5c6ccccc6n2c5c31)C(=O)NC4` [STAUROSPORINE], for which the pIC50 is 5.49.
Turning to `C=C1[C@@H]2[C@@H](OC(C)=O)/C(=C(\CO)C(=O)O)CC[C@@]2(C)[C@H](O)C[C@@H]1O`, the pIC50 is less than 5.00.
Consider `C=C1C(=O)O[C@H](C2=C(C)[C@@H](O)CC2=O)[C@@H]1CCC(C)=O`, for which the negative-log IC50 (pIC50) was 5.11.
In the case of `C=C1C(=O)O[C@@H]2[C@H]1C[C@@H](OC(C)=O)[C@@](C)(O)[C@]13O[C@H]1[C@@H](Cl)[C@](C)(O)[C@H]23`, the pIC50 was less than 5.00.
Still for that read-out and setting: the same measure for `CC(=O)O[C@@H]1CC(C)=C2C(=O)C=C(C)[C@@H]2[C@@H](O)[C@H]1C(C)C(=O)O` (relative stereo): less than 5.00; for `C[C@H]1CC[C@]23O[C@]12C[C@H](C(C)(C)O)CC[C@@]3(C)O` (relative stereo): less than 5.00.
`C=C(C)[C@@H](O)CC[C@@H](C)C1C[C@H](O)C(C)=C[C@@H]1O` (relative stereo): the negative-log IC50 (pIC50) is less than 5.00.

The next series deals with Jurkat. The experiment in a line: Induction of cell cycle arrest in human Jurkat cells assessed as accumulation at S phase measured after 24 hrs by PI staining based flow cytometry analysis. In kind it is functional. The following applies: dose 5-40 µM, DDE = dose-dependent effect. A digest of the protocol:
as §2
As to `C=C1C(=O)O[C@H](C2=C(C)[C@@H](O)CC2=O)[C@@H]1CCC(C)=O`, the Activity result was “Dde”.

The next series relates to A-375. The experiment in a line: Antiproliferative activity against human A-375 cells assessed as reduction in cell viability measured after 48 hrs by colorimetric based MTT assay. In kind it is functional. The following applies: A-375, 48 h.
In the case of `C=C1[C@@H]2[C@@H](OC(C)=O)/C(=C(\CO)C(=O)O)CC[C@@]2(C)[C@H](O)C[C@@H]1O`, the negative-log IC50 (pIC50) is less than 5.00.
`C=C1C(=O)O[C@H](C2=C(C)[C@@H](O)CC2=O)[C@@H]1CCC(C)=O`: the pIC50 was less than 5.00.
Take `C=C1C(=O)O[C@@H]2[C@H]1C[C@@H](OC(C)=O)[C@@](C)(O)[C@]13O[C@H]1[C@@H](Cl)[C@](C)(O)[C@H]23`: the pIC50 is less than 5.00.
On to `CC(=O)O[C@@H]1CC(C)=C2C(=O)C=C(C)[C@@H]2[C@@H](O)[C@H]1C(C)C(=O)O` (relative stereo), for which the pIC50 was less than 5.00.
On to `C[C@H]1CC[C@]23O[C@]12C[C@H](C(C)(C)O)CC[C@@]3(C)O` (relative stereo), for which the pIC50 is less than 5.00.
Consider `C=C(C)[C@@H](O)CC[C@@H](C)C1C[C@H](O)C(C)=C[C@@H]1O` (relative stereo), for which the negative-log IC50 (pIC50) is less than 5.00.

The next series concerns HaCaT. The experiment in a line: Induction of apoptosis in human HaCaT cells assessed as increase accumulation of hypodiploid nuclei cells measured after 24 hrs by PI staining based flow cytometry analysis. The format is functional, cell-based. The following applies: dose 5-40 µM, DDE = dose-dependent effect. Summed up: as §1
Take `C=C1C(=O)O[C@H](C2=C(C)[C@@H](O)CC2=O)[C@@H]1CCC(C)=O`: the Activity entry was “Dde”.

The values are drawn from ChEMBL document CHEMBL5143598, “Cytotoxic Sesquiterpenoids from Ammoides atlantica Aerial Parts” (J Nat Prod, 2022).
